KCNQ1 pot = potentiators or activators of KCNQ1 channel, primary screen, cell-based, thallium flux, high-throughput. CHO-K1 KCNQ1, thallium flux FluxOR fluorescence; hits give high values. B-score at 10 µM. 310,000 tested, 0.35% active;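 active = fluorescence ratio B-score, a plate-corrected score, at least three library SD, with initial intensity B-score within 5 SD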
Target sequence (P51787 whole entry, looked up): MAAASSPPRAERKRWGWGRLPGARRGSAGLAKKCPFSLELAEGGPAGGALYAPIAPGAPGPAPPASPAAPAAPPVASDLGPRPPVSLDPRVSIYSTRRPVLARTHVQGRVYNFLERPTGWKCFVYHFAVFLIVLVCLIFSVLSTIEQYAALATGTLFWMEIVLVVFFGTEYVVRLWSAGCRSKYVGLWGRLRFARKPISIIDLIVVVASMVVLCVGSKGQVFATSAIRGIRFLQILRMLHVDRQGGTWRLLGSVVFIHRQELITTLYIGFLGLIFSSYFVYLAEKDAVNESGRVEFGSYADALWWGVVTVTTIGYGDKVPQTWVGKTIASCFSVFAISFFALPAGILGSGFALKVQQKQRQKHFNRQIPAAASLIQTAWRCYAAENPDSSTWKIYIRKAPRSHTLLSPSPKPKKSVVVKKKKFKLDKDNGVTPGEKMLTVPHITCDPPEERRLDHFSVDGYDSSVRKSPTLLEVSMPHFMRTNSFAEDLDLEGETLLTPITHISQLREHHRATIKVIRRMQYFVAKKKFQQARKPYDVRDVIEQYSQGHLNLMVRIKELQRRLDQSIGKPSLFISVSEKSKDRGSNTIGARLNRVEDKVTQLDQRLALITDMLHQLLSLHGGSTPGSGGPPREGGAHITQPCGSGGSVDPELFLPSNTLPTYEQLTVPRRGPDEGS
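System: CHO-K1 cells stably expressing KCNQ1 / Medium: assay buffer for compound exposure, DMSO matched across wells / Reagent: thallium- and potassium-containing depolarizing buffer / Compound: one concentration, matched DMSO / Incubation: 20 min compound pretreatment at room temperature / Measured by: kinetic FluxOR fluorescence, 10 s baseline plus 110 s post-stimulus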
KCNQ1 inh = inhibitors of human KCNQ1 channel, primary screen, cell-based, thallium flux, high-throughput; Potassium voltage-gated channel subfamily KQT member 1 (Homo sapiens), P51787; CHO-K1 KCNQ1, FluxOR thallium flux fluorescence; hits give high values; B-score at 10 µM; 310,000 tested, 1.3% active;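 active = compounds whose thallium flux B-score, printed positive for inhibition, exceeds three library SD while starting fluorescence stays within three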;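 also: channel opened by potassium depolarization with thallium stimulus after 20 min compound exposure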
KCNK9 inh = KCNK9 potassium channel inhibitors, primary screen, HEK293 cells, thallium flux | Potassium channel subfamily K member 9 (Homo sapiens), Q9NPC2 | FluxOR thallium flux fluorescence; hits give low values | B-score at 10 µM | 310,000 tested, 1.2% active;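 active = ratio B-score over 3 SD below the library mean, with starting fluorescence within 5 SD of its mean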;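 also: negative B-score means less thallium flux so channel inhibition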
KCNK3 block = human KCNK3 channel inhibitors, primary screen, CHO cells, FluxOR thallium flux, B-score; Potassium channel subfamily K member 3 (Homo sapiens), O14649; FluxOR fluorescence; hits give low values; B-score at 10 µM; 340,000 tested, 0.84% active;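 active = B-score under library mean minus 4 SD, starting fluorescence ratio at most library mean plus 5 SD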;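 also: more negative B-score means stronger inhibition of thallium flux through KCNK3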
hERG protect = hERG rescue from dofetilide block, primary screen, cell-based, CHO-hERG, FluxOR thallium flux, dofetilide IC70; activation (rescue from dofetilide block), less the hit threshold, % at 10 µM; 310,000 tested, 0.51% active; Voltage-gated inwardly rectifying potassium channel KCNH2 (Homo sapiens), Q12809; dofetilide IC70 present;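 active = activation above the mean of controls blocked by dofetilide plus 5 SD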;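 also: thallium influx through hERG after potassium depolarization seen as dye fluorescence rise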
Cl transport mod = KCC2 cotransporter modulators, thallium flux, primary screen, cell-based, HEK293 KCC2, FluoZin-2 fluorescence, MLSMR; Solute carrier family 12 member 5 (Homo sapiens), Q9H2X9; KCC2 cells, thallium flux FluoZin-2 fluorescence; B-score of Tl+ flux slope (higher = more flux/activation; lower = inhibition) at 10 µM; 190,000 tested, 2.2% active; AID 1456, 2008;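 active = thallium flux slope and its plate-corrected score both differing from the plate sample mean at a set confidence after two filtering rounds, in either direction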;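 also: slope of fluorescence scaled to starting intensity during 10 to 20 s after thallium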
Starred values were filed as active, the others as inactive; i = inactive; / = not tested or not shown. Most compounds without a hit are left out; they make up all but 4.1% or so of the library.

SMILES | KCNQ1 pot | KCNQ1 inh | KCNK9 inh | KCNK3 block | hERG protect | Cl transport mod
CCCCN(C)C(=O)c1ccc(S(=O)(=O)N2CCOCC2)cc1 | i | i | i | i | -6 | -0.12
O=[N+]([O-])c1ccccc1-c1nc(-c2ccc(Br)o2)no1 | i | i | i | i | -8 | -1.2
C/C(=N\NC(=O)c1nnn(-c2nonc2N)c1-c1cccs1)c1cccc(O)c1 | i | i | i | i | -10 | /
CCCC[C@H](CN(N=O)[C@@H](Cc1ccccc1)CN(C)N=O)N(CCc1ccccc1)N=O | i | 6* | i | i | -5 | 0.46
COc1ccc(C(=O)NC(=S)NCCO)cc1Br | i | i | i | i | 3 | 4.7*
O=C(NC(Cc1ccccc1)C(=O)O)/C(=C/c1ccco1)NC(=O)c1cccc([N+](=O)[O-])c1 (stereo not given) | i | i | i | i | 53* | 1.4
COc1ccc(-c2nsc3c(N4CCCCC4)ncnc23)cc1 | i | i | i | i | 8.0* | 0.1
COc1ccc(N2CCN(C(c3cccs3)C(C)NC(=O)C(=O)N3CCCC3)CC2)cc1 (stereo not given) | i | i | i | i | -8 | /
CCn1c(=S)sc2c(=O)n(CC(=O)Nc3ccccc3C(F)(F)F)c(C)nc21 | i | i | i | i | -5 | /
COc1ccc(CCNC(=O)CC2SC(=NCc3ccccc3OC)NC2=O)cc1 (stereo not given) | i | i | i | i | 4.9* | -0.59
CCCCC1(Cc2cccc([N+](=O)[O-])c2)C(=O)N(c2ccccc2)N(c2ccccc2)C1=O | i | 6* | i | i | -7 | /
C=CCc1cc(C=Nc2ccc(N3CCOCC3)cc2)cc(OCC)c1O | / | / | / | i | / | /
CCc1cccc(CC)c1NC(=O)c1cccc(S(=O)(=O)N2CCN(C)CC2)c1 | i | i | i | i | -8 | /
Cc1oc2c(cc(NS(=O)(=O)c3ccc4c5c(cccc35)C(=O)N4)c3ccccc32)c1C(=O)OC(C)C | i | i | -7.6* | i | -11 | -0.63
O=C(O)c1ccc(S(=O)(=O)/N=C2\C=C(Nc3ccccc3F)C(=O)c3ccccc32)cc1 | i | i | i | i | 3 | /
CC(=O)c1ccccc1OC(=O)c1ccc(-c2ccccc2)cc1 | i | i | -6.7* | i | -3 | /
COc1cccc(COC(=O)Cc2ccc(S(=O)(=O)N3CCOCC3)s2)c1OC | / | / | / | i | / | /
CCN1C(=O)[C@H]2[C@@H](c3ccc(-c4ccc(OC)cc4)cc3)N[C@@](CC(C)C)(C(=O)OC)[C@H]2C1=O | i | i | i | i | -6 | /
C=CCN(CC=C)C(=S)NC(=O)c1ccc([N+](=O)[O-])cc1 | 10* | i | i | i | 42* | 46*
COc1ccc(CN(CCC(c2ccc(F)cc2)C2CCOC(C)(C)C2)C(=O)c2ccco2)cc1 (stereo not given) | i | i | -11* | i | -26 | -1
COc1cc(OC)cc(C(=O)NCC(=O)OCC(=O)c2cc(C)n(Cc3ccco3)c2C)c1 | i | i | i | i | -8 | -1.2
Cc1ccccc1C(=O)N1CCC(C(=O)NN2C(=O)NC3(CCCCC3)C2=O)CC1 | / | / | / | i | / | /
O=C(N=C1SC2CS(=O)(=O)CC2N1Cc1ccccc1Cl)C1CC1 (stereo not given) | i | i | i | i | -7 | /
CCOC(=O)C1(Cc2cccc(OC)c2)CCN(C/C=C/c2ccc(OC)cc2)CC1 | i | 7* | i | i | -22 | -0.0078
CCS(=O)(=O)n1nc(-c2ccc(Cl)cc2)nc1SCc1ccccc1 | i | 10* | i | / | -15 | -1.5
O=C(/C=C/c1cccc(Br)c1)c1ccc2c(c1)OCO2 | i | i | -7.8* | i | -9 | /
COc1ccc(NC(=O)CN2CCN(c3ccccn3)CC2)cc1Cl | i | i | i | i | -2 | /
CNC(=O)CSc1nnc(-c2ccco2)n1-c1cccc(OC)c1 | i | i | i | i | -2 | /

Screens (PubChem)
